# Experimental data from different studies.
# Compare with care: the assays were run in different laboratories.
# Target: cGMP-dependent protein kinase 2 (PRKG2, Homo sapiens, UniProt Q13237)
# Residues used in one study (Q13237 1-762): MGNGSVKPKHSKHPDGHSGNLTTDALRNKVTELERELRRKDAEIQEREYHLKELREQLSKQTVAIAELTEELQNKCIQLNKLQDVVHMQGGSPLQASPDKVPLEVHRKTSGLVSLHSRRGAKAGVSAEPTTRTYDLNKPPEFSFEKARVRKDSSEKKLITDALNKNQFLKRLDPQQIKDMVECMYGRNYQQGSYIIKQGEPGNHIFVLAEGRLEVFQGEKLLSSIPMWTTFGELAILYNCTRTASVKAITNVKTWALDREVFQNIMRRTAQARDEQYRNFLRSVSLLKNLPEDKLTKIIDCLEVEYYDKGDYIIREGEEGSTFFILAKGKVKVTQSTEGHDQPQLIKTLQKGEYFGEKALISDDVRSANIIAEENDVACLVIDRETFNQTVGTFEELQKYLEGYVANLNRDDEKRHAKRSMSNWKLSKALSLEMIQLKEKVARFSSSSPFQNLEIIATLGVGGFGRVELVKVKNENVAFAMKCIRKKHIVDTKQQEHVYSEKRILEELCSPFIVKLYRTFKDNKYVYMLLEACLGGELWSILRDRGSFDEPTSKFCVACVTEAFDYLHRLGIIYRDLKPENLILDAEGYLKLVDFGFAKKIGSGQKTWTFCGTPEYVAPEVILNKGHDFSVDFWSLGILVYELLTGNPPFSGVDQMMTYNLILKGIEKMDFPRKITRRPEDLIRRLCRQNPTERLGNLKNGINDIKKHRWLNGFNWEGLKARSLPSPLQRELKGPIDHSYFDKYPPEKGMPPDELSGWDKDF
Compound,assay,setting,quantity,value
Cc1ccc(C(=O)NCc2ccsc2)cc1C#Cc1cn(C(C)C)c2ncnc(N)c12,"enzyme activity, inhibitor",1 µM,activity vs control,112%
CCCS(=O)(=O)Nc1ccc(F)c(C(=O)c2c[nH]c3ncc(-c4ccc(Cl)cc4)cc23)c1F,"enzyme activity, inhibitor",1 µM,inhibition,< 10%
O=C1Nc2ccc(Cl)cc2C1=Cc1cc(Cl)c(O)c(Cl)c1,cell-free assay,0.5 µM,remaining signal,97%
O=C(NCCCC1CCCCC1)c1ccc(CNC(=O)c2cnn(-c3ccccc3)c2C(F)(F)F)cc1,"cell-free assay, competition with immobilised ligand",0.1 µM,remaining binding,89%
C#Cc1cccc(Nc2ncnc3cc(OCCOC)c(OCCOC)cc23)c1,cell-free assay,0.5 µM,remaining signal,107%
COc1cc2ncnc(Nc3ccc(Oc4ccccc4)cc3C)c2cc1OC,"enzyme activity, inhibitor",1 µM,inhibition,3%
CC(C)(C)c1nc2c(s1)c1nc(N)ncc1c1ccc(NS(=O)(=O)c3c(F)cccc3F)c(F)c12,"enzyme activity, inhibitor, radiometric",1 µM,remaining activity,102%
CSc1cccnc1N1CCN(Cc2nc3ccccc3[nH]2)CC1,"cell-free assay, competition with immobilised ligand",1 µM,remaining binding,94%
Cn1cnc(Br)c1C1=CN(c2ncnc3[nH]cnc23)CCS1,"enzyme activity, inhibitor, radiometric",2 µM,inhibition,91.7%
CN([C@@H]1CCc2c(CC(=O)O)c3ccccc3n2C1)S(=O)(=O)c1ccc(F)cc1,"cell-free assay, competition with immobilised ligand",1 µM,remaining binding,100%
Cn1cncc1C1=CN(c2ncnc3[nH]cnc23)CCS1,"enzyme activity, inhibitor, radiometric",2 µM,inhibition,99.4%
Cc1ccc(C(=O)Nc2ccc(CN3CCN(C)CC3)c(C(F)(F)F)c2)cc1C#Cc1cnc2cccnn12,"enzyme activity, inhibitor",23.5 nM,remaining activity,82%
N#CC1(c2ccccn2)CCN(Cc2cc(C(=O)N3CCCC3)c(=O)n3ccccc23)CC1,"cell-free assay, competition with immobilised ligand",1 µM,remaining binding,100%
CN(C)C1CCN(CC#Cc2nn(C3CCCC3)c3nc(NCc4ccccc4)ncc23)C1 (stereo not drawn),"enzyme activity, inhibitor, FRET",1 µM,inhibition,6%
CN(C)c1ncnc(-c2ccc3nc(Nc4cc(CN5CCN(C(=O)CC(F)(F)F)CC5)ccn4)[nH]c3c2)c1Cl,"cell-free assay, competition with immobilised ligand",1 µM,remaining binding,40%
O=C(Nc1cnn(-c2csc(C(=O)NC3COC3)c2)c1)Nc1ccccc1Cl,"enzyme activity, inhibitor",5 µM,remaining activity,101%
N#CCCc1ccc2c(c1)-c1[nH]c3ccc([N+](=O)[O-])cc3c1CC(=O)N2,cell-free assay,0.5 µM,remaining signal,93.9%
CO[C@H]1CC[C@H](CNc2ccc(S(=O)(=O)NC(=O)c3ccc(N4CCN(CC5=C(c6ccc(Cl)cc6)CC(C)(C)CC5)CC4)cc3Oc3cnc4[nH]ccc4c3)cc2[N+](=O)[O-])CC1,"cell-free assay, competition with immobilised ligand",1 µM,remaining binding,90%
